In the library only some 1.1% were active in any assay of this set; here they are far more common.
GSH bead fluor: compound fluoresces at 488/530 nm on GSH beads | GSH beads flow cytometry, compound fluorescence 488/530 nm; active compounds read high | fluorescence (KMESF) at 10 µM | actives 0.25% (n = 190,000) | AID 1776; in the data active = fluorescence above about 89;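 also: glutathione beads carrying GST-tagged Bcl family fusion proteins plus one bare bead set; values are compound well signal with DMSO vehicle wells as background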
DSG3 Ab inh: human desmoglein-3 autoantibody binding inhibition | AID 588358 | binding (percent of control), % at 10 µM | P32926 | actives 0.48% (n = 310,000) | DSG3-coupled beads, scFv-anti-DSG3-GFP binding, flow cytometry; active compounds read low;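 active = binding more than 3 SD below its plate's average and above zero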;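 also: hits lower antibody fragment binding to DSG3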
Target sequence (P32926 whole entry, looked up, the tested form may be a part): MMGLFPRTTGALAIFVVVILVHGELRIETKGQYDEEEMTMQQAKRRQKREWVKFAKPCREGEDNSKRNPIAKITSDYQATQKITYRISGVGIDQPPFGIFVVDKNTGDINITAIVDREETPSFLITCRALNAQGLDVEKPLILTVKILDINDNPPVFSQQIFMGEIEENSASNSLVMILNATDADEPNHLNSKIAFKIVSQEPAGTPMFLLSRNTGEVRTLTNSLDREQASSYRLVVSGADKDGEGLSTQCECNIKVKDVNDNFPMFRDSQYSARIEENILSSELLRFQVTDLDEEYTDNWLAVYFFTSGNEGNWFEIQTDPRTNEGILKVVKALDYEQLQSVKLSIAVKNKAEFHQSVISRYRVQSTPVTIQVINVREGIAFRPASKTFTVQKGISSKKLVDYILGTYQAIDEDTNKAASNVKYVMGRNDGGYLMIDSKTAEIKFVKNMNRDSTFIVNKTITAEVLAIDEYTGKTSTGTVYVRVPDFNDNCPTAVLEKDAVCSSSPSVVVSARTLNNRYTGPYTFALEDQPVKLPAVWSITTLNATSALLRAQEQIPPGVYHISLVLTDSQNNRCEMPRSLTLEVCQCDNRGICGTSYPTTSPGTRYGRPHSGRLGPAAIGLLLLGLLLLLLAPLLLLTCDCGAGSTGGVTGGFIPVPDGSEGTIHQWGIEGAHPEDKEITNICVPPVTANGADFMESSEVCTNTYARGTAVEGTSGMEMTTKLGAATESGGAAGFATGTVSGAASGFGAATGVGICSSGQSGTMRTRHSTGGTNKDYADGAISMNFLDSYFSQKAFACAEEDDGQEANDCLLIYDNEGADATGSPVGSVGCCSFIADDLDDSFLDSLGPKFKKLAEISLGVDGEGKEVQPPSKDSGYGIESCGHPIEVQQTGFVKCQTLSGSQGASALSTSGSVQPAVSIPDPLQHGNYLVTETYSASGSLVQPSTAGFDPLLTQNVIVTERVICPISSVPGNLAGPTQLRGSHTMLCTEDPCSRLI
Arrestin-AP2 inh: inhibitors of human beta-arrestin and AP2 interaction; FITC-arrestin peptide / GST-AP2 beads, flow cytometry; AP2 beta2 appendage carries R879A mutation; inhibition, % at 10 µM; actives 0.31% (n = 340,000); AID 504490;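 active = inhibition above a set limit, near 3 SD of compounds lacking own fluorescence, cut at about 54% in these data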;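 also: plate controls were DMSO wells for no effect and 5 µM unlabelled arrestin peptide for full effect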
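Material – GST-tagged AP2 beta2-adaptin appendage (R879A) on 4 µm glutathione beads · Probe or stimulus – fluorescein-tagged arrestin peptide at 50 nM final · Timing – 12 min plus 1 h, RT · Detection – bead flow cytometry, FITC channel · Read-out basis – inhibition as reduced fluorescein signal on beads, percent · Medium – PBS plus Tween 20 (0.05%) and BSA (0.1%)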
Avidin bead fluor: compound fluoresces at 488/530 nm on avidin beads. fluorescence (KMESF) at 10 µM. compound fluorescence 488/530 nm, flow cytometry; active compounds read high. actives 0.38% (n = 220,000); in the data active = fluorescence above about 47
Arr-AP2 CP1: blocks beta-arrestin peptide binding to human AP2; shares compounds with Arrestin-AP2 inh; GST-AP2 beads, FITC arrestin peptide binding, flow cytometry; GST-fused beta2-adaptin appendage, R879A mutant; inhibition, % at 10 µM; actives 2% (n = 1,300);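 active = inhibition above a set limit, roughly 3 SD of non-fluorescent compound noise, cut at about 38% in these data; inactive = inhibition at or below that limit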;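 also: loss of bead fluorescence from 50 nM FITC arrestin peptide bound to appendage; 0% = negative control wells and 100% = excess unlabelled arrestin peptide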
GST-FITC bead: GST-GSH bead binding interference, counter-screen; shares compounds with Arrestin-AP2 inh; GST-fluorescein binding to GSH beads, fluorescence; inhibition, % at 10 µM; actives 2% (n = 1,300);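 active = inhibition above 50%, about 3 SD of the inhibition seen with non-fluorescent compounds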;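 also: fluorescein maleimide labelled GST captured on 4 micron glutathione beads; higher means more loss of bead fluorescence from quenching or blocked binding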
Starred values were filed as active, the others as inactive; · = not tested or not shown.

SMILES	GSH bead fluor	DSG3 Ab inh	Arrestin-AP2 inh	Avidin bead fluor	Arr-AP2 CP1	GST-FITC bead
COc1cc(OC)cc(C(=O)NCC(=O)NC(C)c2ccccc2)c1 (stereo not given)	·	90	-5	·	·	·
CCOc1ccc(C(=O)Nc2cc3c(cc2N2CCCC2)n(CC)c(=O)n3CC)cc1OCC	·	110	-3	·	0	-7
COc1ccc(NC(=O)c2cc(C)nc3ccccc23)cc1S(=O)(=O)N1CCOCC1	·	91	6	·	-10	-5
Cc1ccnc(NC(c2ccccn2)c2c(C)[nH]c3ccccc23)c1 (stereo not given)	11	97	36	10	·	·
CC(=O)c1cc2c(cc1NC(=O)c1ccc(Cl)cc1)OCCO2	·	31*	27	·	·	·
COc1ccc(-c2noc(CN(C(=O)c3ccc4c(c3)OCO4)C(C)C)n2)cc1OC	·	100	60*	·	-9	-10
CCOCC(=O)Nc1ccc2c(c1)N(S(=O)(=O)c1cccs1)CCC2	·	107	56*	·	-2	-9
S=c1[nH]nc(-c2ccccn2)n1/N=C/c1ccc(Cl)c(Cl)c1	·	96	-2	6	·	·
COc1ccc(Cn2c(C)nnc2-c2cnn(C)c2N)cc1OC	13	108	0	9	·	·
CCN(CC)C(=S)NC(=O)c1cc(OC)c(OC)c(OC)c1	18	100	57*	9	-13	-6
O=C(CSc1nc(O)cc(=O)n1-c1ccccc1)Nc1ccc2c3c(cccc13)CC2	18	41*	-2	6	·	·
COc1ccc(CN2CCN(C(=O)c3ccc(S(=O)(=O)NCc4ccco4)cc3)CC2)cc1	·	99	27	·	3	-10
COc1ccccc1-n1cnc2c(c1=O)c1nc3ccccc3nc1n2CCc1ccccc1	18	81	73*	3	1	68*
COc1ccc(CN(C(=O)c2snc(C(N)=O)c2N)C(C(=O)NC2CCCC2)c2cc(OC)ccc2OC)cc1 (stereo not given)	·	·	-16	·	·	·
O=C(Nc1cnccn1)Nc1ccccc1F	·	101	-14	·	-6	2
Cc1ccc(CN2C(=O)CCC2C(=O)NCCN2CCOCC2)cc1 (stereo not given)	19	100	6	7	-10	-4
Cc1cccc(Cn2c(C)nc3c(N)c(C)c(C)cc32)c1	15	105	-19	11	·	·
COCCNC(=O)c1cccc(OC2CCN(Cc3ccc(C(=O)OC)cc3)CC2)c1	·	109	1	·	·	·
Cc1ccc(NC(=O)c2ccc(NC(=O)C3CCCCC3C(=O)O)cc2)cc1 (stereo not given)	·	109	-12	·	·	·
O=C(CCN1CCN(S(=O)(=O)c2ccc(F)cc2)CC1)Nc1ccccc1F	·	97	0	·	·	·
CC(C)CC(=O)Nc1ccnc(-c2ccncc2)n1	18	83	-4	10	·	·
CCn1c(SCC(=O)Nc2cc(C)nn2-c2ccccc2)nnc1-c1cccs1	·	·	22	8	·	·
Cc1ccc(SCC(=O)OCC(=O)NCC2CCCCC2)cc1C	·	109	13	·	·	·
CC(NC(=O)c1ccc(S(=O)(=O)C(F)F)cc1)c1ccccc1 (stereo not given)	14	114	-16	8	·	·
O=C(CCSCCC(=O)Nc1c(F)c(F)c(F)c(F)c1F)Nc1c(F)c(F)c(F)c(F)c1F	10	91	58*	14	-8	-4
SMILES	GSH bead fluor	DSG3 Ab inh	Arrestin-AP2 inh	Avidin bead fluor	Arr-AP2 CP1	GST-FITC bead
O=C(CN1C(=O)COc2ccccc21)NCCCN1CCCC1	·	101	64*	·	-2	-7
CCOC(=O)n1c(O)c(N=NC(N)=S)c2cc(C)ccc21	·	105	54*	3	-10	2
O=C(Nc1cc(S(=O)(=O)N2CCCC2)ccc1OCC(F)(F)F)c1ccncc1	·	101	·	·	·	·
S=C(NCc1cccs1)Nc1cccc(Cl)c1	35	100	36	15	·	·
COc1ccccc1CC(=O)Nc1cc2oc3ccccc3c2cc1OC	53	126	54*	26	-3	-24
N#Cc1cccnc1N1CCN(C(=O)COCC(=O)O)CC1	·	108	-13	8	·	·
CCn1nc(NS(=O)(=O)c2cccc3nonc23)c2cc3ccc(C)cc3nc21	·	102	68*	·	-2	8
Cc1ccc(OCCC(=O)Nc2ccc3c(c2)OCO3)cc1	·	·	7	·	1	-6
CC(=O)c1cccc(NC(=O)C(C)OC(=O)c2cc(=O)[nH]c3ccccc23)c1 (stereo not given)	·	97	-2	·	·	·
CCCNC(=O)[C@@H]1CCCN1C(=O)C1CCN(S(=O)(=O)c2ccc(C)cc2)CC1	·	107	54*	·	5	-2
Cc1c(C(=O)c2ccc(F)cc2F)c2ccccn2c1CCC#N	·	105	62*	·	3	-5
Cc1cc(NC(=O)/C=C/c2ccccc2Cl)n(-c2nc3ccccc3[nH]2)n1	8	97	101*	5	-4	-5
CNC(=O)c1cc(S(=O)(=O)N2CC(C)OC(C)C2)ccc1N1CCCCC1 (stereo not given)	·	·	16	·	0	-15
COC(=O)c1ccccc1N/C=C1\CCc2c(c(C)nn2-c2ccccn2)C1=O	6	·	56*	22	55*	15
Fc1cccc(NC(=S)NC2CCCCCCC2)c1	·	101	2	·	·	·
CC(C)Cn1c(N)c(C(=O)CSc2nc3ccccc3n2C)c(=O)n(C)c1=O	35	96	30	8	·	·
Cc1ccc(-c2cc(C(F)F)n3ncc(C(=O)N4CCc5ccccc54)c3n2)cc1	14	84	13	11	·	·
Cc1c(C(=O)NC(C)c2ccccn2)oc2c(Cl)cccc12 (stereo not given)	·	100	74*	·	-11	-10
COc1ccc(CCNC(=O)CCNS(=O)(=O)c2cccc(Cl)c2)cc1OC	10	104	15	13	·	·
COc1ccc(-c2c(-c3cc(OC)cc(OC)c3)n(C)c3ccc(-c4ccc(N(C)C)nc4)cc23)cc1	·	98	-2	·	·	·
CCCc1nc(SCC(=O)c2ccc3c(c2)NC(=O)CO3)[nH]c(=O)c1CC	·	97	4	·	·	·
COC(=O)C1=C(NC(=O)COc2ccc(Cl)cc2Cl)CCS1	16	106	67*	8	-1	2
Cc1ccc(S(=O)(=O)NCc2ccccc2)cc1	·	108	56*	·	-4	-5
O=C(NNC(=O)c1cc(-c2ccccc2)nn1-c1ccccc1)c1ccccc1	9	97	6	4	·	·
CCN(CC)C(=O)CSc1nnc2nnc3cc(C)ccc3n12	·	110	57*	11	-1	0
CCc1ccc(C(=O)NNC(=O)OC)cc1	11	121	10	13	·	·
COc1ccc(NC(=O)c2cccc(S(=O)(=O)N3CCOCC3)c2)cc1	·	103	61*	·	-6	-6
